The target in one data set is Acetylcholinesterase (Homo sapiens, UniProt P22303). In words: Inhibition of human acetylcholinesterase from erythrocytes (RBC).
The target of a further data set is Cholinesterase (Homo sapiens, UniProt P06276). The experiment in a line: Inhibition of human Butyrylcholinesterase. Summed up: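 Compounds in Tween 80/EtOH 3:1 were diluted in half-log steps to 0.3 nM–[…] final and preincubated with enzyme in pH 8.0 buffer for 30 min at RT. Run on four occasions. IC50 from logit activity versus log concentration.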
The nature of data set [1]: In vivo half life of the compound. Type of data set: ADME, organism-based.

The structures appear in SMILES notation.

Sequence of Cholinesterase (P06276 whole entry): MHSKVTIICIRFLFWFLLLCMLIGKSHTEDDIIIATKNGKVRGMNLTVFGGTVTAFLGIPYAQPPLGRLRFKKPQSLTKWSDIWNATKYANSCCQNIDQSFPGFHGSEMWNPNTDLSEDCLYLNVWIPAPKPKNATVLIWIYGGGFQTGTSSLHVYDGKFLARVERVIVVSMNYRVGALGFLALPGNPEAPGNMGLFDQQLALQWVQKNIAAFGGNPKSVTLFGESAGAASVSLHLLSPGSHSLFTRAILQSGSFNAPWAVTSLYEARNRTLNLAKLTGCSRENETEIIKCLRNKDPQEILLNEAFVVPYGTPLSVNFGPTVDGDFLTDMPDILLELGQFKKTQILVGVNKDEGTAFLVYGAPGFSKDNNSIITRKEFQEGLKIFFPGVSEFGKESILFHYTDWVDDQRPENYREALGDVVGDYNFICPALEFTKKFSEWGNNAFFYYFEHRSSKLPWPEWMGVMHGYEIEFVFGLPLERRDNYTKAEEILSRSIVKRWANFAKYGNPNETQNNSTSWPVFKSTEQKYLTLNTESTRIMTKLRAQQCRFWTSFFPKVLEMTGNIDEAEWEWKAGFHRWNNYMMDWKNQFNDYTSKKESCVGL
Sequence of Acetylcholinesterase (P22303 whole entry): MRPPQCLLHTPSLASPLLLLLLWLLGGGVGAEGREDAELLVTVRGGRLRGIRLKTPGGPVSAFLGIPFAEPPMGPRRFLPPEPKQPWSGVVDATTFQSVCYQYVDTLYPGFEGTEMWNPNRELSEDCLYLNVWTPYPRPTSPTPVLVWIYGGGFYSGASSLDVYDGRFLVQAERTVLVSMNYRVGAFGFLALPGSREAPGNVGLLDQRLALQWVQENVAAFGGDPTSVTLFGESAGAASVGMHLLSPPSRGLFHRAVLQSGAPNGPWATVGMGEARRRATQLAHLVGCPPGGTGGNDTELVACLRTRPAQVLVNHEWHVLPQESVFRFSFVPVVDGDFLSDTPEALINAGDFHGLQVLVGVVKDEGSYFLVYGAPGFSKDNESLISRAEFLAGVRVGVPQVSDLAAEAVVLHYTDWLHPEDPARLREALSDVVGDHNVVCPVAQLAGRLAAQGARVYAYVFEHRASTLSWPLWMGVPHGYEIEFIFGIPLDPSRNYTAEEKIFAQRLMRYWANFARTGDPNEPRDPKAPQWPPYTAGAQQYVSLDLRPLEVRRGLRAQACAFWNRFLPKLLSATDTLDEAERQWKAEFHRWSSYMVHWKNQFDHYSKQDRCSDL

Take `CN1CC[C@@]2(C)c3cc(OC(=O)Nc4ccccc4)ccc3N(C=O)C12` (stereo not given in full): the 50% inhibitory concentration (IC50) (usually the concentration at which inhibition is half-maximal) at Acetylcholinesterase was found to be 780 nM; at Cholinesterase, 1470 nM.
For `CNC(=O)Oc1ccc2c(c1)[C@@]1(C)CCN(C)C1N2Cc1ccccc1` (stereo not given in full), in that order: 2850 nM and 1590 nM.
The corresponding values for `CN1CC[C@@]2(C)c3cc(OC(=O)Nc4ccccc4)ccc3N(Cc3ccccc3)C12` (stereo not given in full) are 245 nM and 85.3 nM.
As to `CN1CC[C@@]2(C)c3cc(OC(=O)Nc4ccccc4)ccc3NC12` (stereo not given in full), at Cholinesterase, the half-inhibitory concentration (IC50) was found to be 516 nM.
For `CNC(=O)Oc1ccc2c(c1)[C@]1(C)CCN(C)C1N2` (stereo not given in full), the IC50 at Acetylcholinesterase stood at 56.7 nM; on Cholinesterase, 6.8 nM.
As to `CN1CC[C@@]2(C)c3cc(OC(=O)Nc4ccccc4)ccc3N(C)C12` (stereo not given in full), in data set [1], the half-life (commonly how long it takes for the measured level to halve) is 8 h. In addition, the figures for the IC50 against Acetylcholinesterase and against Cholinesterase were 24 nM and 1300 nM, respectively.
On to `CN1CC[C@]2(C)c3cc(OC(=O)Nc4ccccc4)ccc3N(C)C12` (stereo not given in full), for which the concentration for half-maximal inhibition (IC50) on Acetylcholinesterase was 3500 nM; against Cholinesterase, 23500 nM.
For `CNC(=O)Oc1ccc2c(c1)[C@]1(C)CCN(C)C1N2Cc1ccccc1` (stereo not given in full), in that order: 161 nM and 21.8 nM.
For `CN1CC[C@]2(C)c3cc(OC(=O)Nc4ccccc4)ccc3NC12` (stereo not given in full), in that order: 5650 nM and 1750 nM.
For `CNC(=O)Oc1ccc2c(c1)[C@@]1(C)CCN(C)C1N2` (stereo not given in full), in that order: 2190 nM and 1120 nM.
As for `CNC(=O)Oc1ccc2c(c1)[C@]1(C)CCN(C)C1N2C=O` (stereo not given in full), the 50% inhibitory concentration (IC50) came to 387 nM against Acetylcholinesterase and 46 nM at Cholinesterase.
As to `CN1CC[C@]2(C)c3cc(OC(=O)Nc4ccccc4)ccc3N(Cc3ccccc3)C12` (stereo not given in full), the half-inhibitory concentration (IC50) was 11200 nM against Acetylcholinesterase and 7090 nM at Cholinesterase.
In turn, `CNC(=O)Oc1ccc2c(c1)[C@]1(C)CCN(C)[C@@H]1N2C` [PHYSOSTIGMINE] came in with a half-life in data set [1] of 1 h.

(Values after ChEMBL document CHEMBL1130392, “Total syntheses and anticholinesterase activities of (3aS)-N(8)-norphysostigmine, (3aS)-N(8)-norphenserine, their antipodal isomers, and other N(8)-substituted analogues” (J Med Chem, 1997).)
